Compound activity from PubChem.
Only some compounds are listed: those with a hit (about 3% of all), similar ones and a draw of the others.
FID counter = counter-screen for HCV NS3 helicase inhibitors: DNA intercalator displacement | DNA fluorescent intercalator displacement, fluorescence | inhibition, % at 7.9 µM | 290,000 compounds, 0.17% hits | AID 1845; in the data active means inhibition above about 37%;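 further: higher means more ethidium bromide displaced from hairpin DNA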
Kir21 inh = inhibitors of mouse Kir2.1 inward-rectifier potassium channel; P35561; HEK293-Kir2.1, FluxOR thallium flux fluorescence; hits give low values; B-score at 10 µM; 310,000 compounds, 0.85% hits;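 active means fluorescence ratio B-score at or below minus 3 SD of library scores, with starting-brightness B-score within 2 SD, cut at about -4.2 in these data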;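 further: channel flux triggered by added potassium and thallium sulfate stimulus; B-score of peak minus minimum fluorescence over baseline after thallium stimulus; more negative B-score means stronger Kir2.1 block with less thallium influx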
TMEM16A act = activates or potentiates the mouse TMEM16A chloride channel; Q8BHY3; HEK293 TMEM16A/YFP-H148Q/I152L, iodide quench fluorescence; hits give low values; B-score at 10 µM; 340,000 compounds, 0.3% hits;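 active means fluorescence-ratio B-score plate-corrected deviation score at least 3 library SD below zero, with starting fluorescence score within 5 deviations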;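 further: channel opened by trigger with iodide after compound preincubation; score built on the fluorescence ratio of max minus min over baseline; more negative score means more quench and so TMEM16A activation or potentiation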
Target sequence (Q8BHY3 whole entry, looked up): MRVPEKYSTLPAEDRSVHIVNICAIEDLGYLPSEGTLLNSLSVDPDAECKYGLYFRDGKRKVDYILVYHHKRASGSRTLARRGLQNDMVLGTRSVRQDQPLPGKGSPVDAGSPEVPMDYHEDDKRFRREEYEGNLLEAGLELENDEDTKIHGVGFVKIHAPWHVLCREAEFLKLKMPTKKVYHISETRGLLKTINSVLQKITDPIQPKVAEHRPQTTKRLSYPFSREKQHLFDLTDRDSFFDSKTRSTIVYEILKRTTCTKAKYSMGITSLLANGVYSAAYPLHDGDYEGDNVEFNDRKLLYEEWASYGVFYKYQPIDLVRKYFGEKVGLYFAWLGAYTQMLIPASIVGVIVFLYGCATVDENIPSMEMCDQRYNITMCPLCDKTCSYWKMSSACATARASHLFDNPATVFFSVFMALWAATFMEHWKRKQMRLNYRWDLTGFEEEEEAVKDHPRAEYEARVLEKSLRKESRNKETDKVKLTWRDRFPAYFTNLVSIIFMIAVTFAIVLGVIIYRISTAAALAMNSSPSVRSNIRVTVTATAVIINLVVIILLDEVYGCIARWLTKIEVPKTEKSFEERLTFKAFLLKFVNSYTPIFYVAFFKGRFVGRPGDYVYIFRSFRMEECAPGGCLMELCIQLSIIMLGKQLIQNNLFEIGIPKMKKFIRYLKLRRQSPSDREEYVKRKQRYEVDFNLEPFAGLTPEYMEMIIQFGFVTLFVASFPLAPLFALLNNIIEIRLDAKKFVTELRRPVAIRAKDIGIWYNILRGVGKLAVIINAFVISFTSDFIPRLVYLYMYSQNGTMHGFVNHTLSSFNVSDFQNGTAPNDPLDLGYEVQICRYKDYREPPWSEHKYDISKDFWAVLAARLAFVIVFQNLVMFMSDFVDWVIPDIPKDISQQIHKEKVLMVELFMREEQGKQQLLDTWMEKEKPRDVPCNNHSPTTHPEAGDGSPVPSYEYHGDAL
SR-BI DiI-HDL act = SR-BI HDL lipid transfer activation; CHO ldlA[mSR-BI] cells, DiI-HDL uptake fluorescence, 3 h; 100 = double the neutral-control signal; 320,000 compounds, 0.096% hits; activation, % at 12.5 µM;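 active means mean replicate activation of at least 60% and every replicate at or above 60%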
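Material: SR-BI-overexpressing, LDLR-lacking CHO cells | Dosing: Single compound concentration, delivered by pin transfer | Probe or stimulus: Labelled HDL, 10 µg/mL | Signal: Bottom-read cell fluorescence after medium removal, ex 550/em 595 nm | Schedule: 3 h, 37 °C | Evaluation: HDL uptake via cellular fluorescence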
TMEM16A inh = blocks the mouse calcium-activated chloride channel TMEM16A; Q8BHY3; HEK293 TMEM16A/YFP iodide influx fluorescence, ionomycin; normalized B-score (activity score, 25-100; higher = stronger inhibition) at 10 µM; 310,000 compounds, 1.2% hits; AID 588511;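 active means ratio plate-corrected score three or more library SD toward inhibition, starting fluorescence score within five deviations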;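 further: score derived from kinetic fluorescence span divided by baseline fluorescence per well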
SR-BI HDL uptake = mouse SR-BI HDL lipid transfer inhibition. inhibition, % at 12.5 µM. 320,000 compounds, 0.96% hits. ldlA[mSR-BI] CHO cells, DiI-HDL uptake fluorescence, 3 h. Q61009;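 active means mean replicate inhibition of at least 70% and a set share of replicates each scoring 70 or more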
A number is an active result; . = inactive; ? = inconclusive; / = no result given.

SMILES	FID counter	Kir21 inh	TMEM16A act	SR-BI DiI-HDL act	TMEM16A inh	SR-BI HDL uptake
C=CCN(c1ccccc1Cl)S(=O)(=O)c1cccc(C(=O)OCC(=O)N(C)C2CCS(=O)(=O)C2)c1 (configuration not stated)	.	.	.	.	.	.
COc1cccc(CNCCO)c1OCc1ccccc1	.	.	.	.	.	.
COc1ccc(CC(=O)OCC(=O)N(C)C2CCS(=O)(=O)C2)cc1OC (configuration not stated)	/	.	.	.	.	.
O=C(O)c1ccc(Cl)cc1Nc1nc2cc(Cl)ccc2o1	.	.	.	/	25	/
N#C/C(=C/C1=C(N2CCOCC2)C(=C/c2ccc(Cl)cc2Cl)/CC1)C(=O)Nc1ccccc1F	/	/	.	.	/	74.1
Cc1cc(N/N=C/c2ccc(O)cc2O)nc(-c2ccccc2O)n1	.	.	.	.	.	113.8
Cc1ccc(COc2ccc(/C=N/NC(=O)c3nnn(-c4nonc4N)c3COc3ccc(F)cc3)cc2)cc1	.	.	.	.	.	71
COC(=O)c1cc(C(=O)OC)cc(N2C(=O)CC(Sc3nc(C)cc(C)n3)C2=O)c1 (configuration not stated)	.	.	-18	.	.	.
COc1ccc(N=Nc2c(C)[nH]c3ccccc23)cc1	/	.	.	.	.	88
Cn1cncc1C#Cc1ccc2cc(C(C)(C)O)oc(=O)c2c1	/	/	-11	.	/	.
COc1cc(C(O)c2nc3ccccc3n2C(C)C)cc(OC)c1OC (configuration not stated)	53	.	.	.	.	.
COc1ccc([N+](=O)[O-])cc1NC(=O)c1ccc(N2C(=O)CCC2=O)cc1	.	.	.	/	.	/
COCC(O)CNc1ccccc1 (configuration not stated)	.	.	.	.	.	.
CCOc1ccc(C(=O)Nc2cccc([N+](=O)[O-])c2)cc1Br	.	.	.	.	.	72
Cc1ccc2oc(=O)c3cc(C(=O)NCCCN4CCCC(C)C4)sc3c2c1 (configuration not stated)	39.1	.	.	.	.	.
CC(Sc1nccn1C)C(=O)Nc1ccccc1 (configuration not stated)	.	.	.	.	.	.
COc1ccc(/C=N/Nc2cc(C)nc3ccc(OC)cc23)c(OC)c1	.	.	.	.	100	.
CCOc1ccccc1Nc1nnc(SCC(=O)Nc2nc(-c3ccc(OC)cc3)cs2)s1	.	.	.	.	.	76
O=C(Nc1ccc(F)cc1)C1CCN(S(=O)(=O)c2ccc3[nH]c(=O)oc3c2)CC1	.	.	.	.	.	.
Oc1c(Br)cc(Br)cc1CNc1cnc2ccccc2c1	.	.	.	.	25	.
Cc1cc(C)nc(NC(=O)c2cc([N+](=O)[O-])cc([N+](=O)[O-])c2)n1	.	.	.	.	.	.
CCC(C)(C)NC(=O)CN(C(=O)CCC(=O)Nc1nccs1)c1ccc(C)cc1	.	.	.	.	.	.
CC(C)CCNC(=O)CCCOc1ccccc1	.	.	-4.6	.	.	.
COc1ccc(C(=O)c2ccc([N+](=O)[O-])cc2)c(OC)c1OC	/	/	.	.	/	.
O=C(NCc1ccccn1)Nc1cccc(F)c1	.	.	.	.	.	.
SMILES	FID counter	Kir21 inh	TMEM16A act	SR-BI DiI-HDL act	TMEM16A inh	SR-BI HDL uptake
Cc1ccc(OCCCCN2CCc3ccccc3C2)c(C)c1	.	.	.	.	.	.
CCOC(=O)c1c(NC(=O)c2ccc(C)cc2)sc2c1CC(C)(C)OC2	.	.	.	.	25	.
C(=Cc1c[nH]c2ccccc12)c1nccc2ccccc12	/	/	.	.	/	71
COc1cccc(NC(=O)CSc2nc3c(sc4ccccc43)c(=O)n2CCCN2CCCC2)c1	.	-5.68	.	.	.	.
CCOc1ccc(C(=O)Nc2cccc(NC(=O)c3cccs3)c2)cc1[N+](=O)[O-]	.	.	.	.	/	.
Cc1ccc(C)c(OC(=O)c2cccnc2Cl)c1C	.	.	.	317	.	.
Nc1ncnc2c1ncn2[C@@H]1O[C@H](CNCc2cccc(C#Cc3ccccc3)c2)[C@@H](O)[C@H]1O	/	/	/	.	/	.
Cc1cccc(C)c1NC(=O)CN(C)C(=O)CSC(=S)N1CCCC1	/	.	.	.	.	.
CCN(CC(=O)Nc1c(F)cccc1F)C(=O)c1ccc(Cl)c(S(=O)(=O)N2CCCCC2)c1	.	.	.	.	.	.
C/C(=N\Nc1nc2c(s1)CCCC2)c1ccc(Cl)cc1	.	.	-10.5	.	.	?
COc1ccc(O)c(/C=N/Nc2nc(C)cc(-c3ccccc3)n2)c1	/	.	.	.	.	87.6
COc1ccc(Cl)cc1Nc1nc(N)c2ccccc2n1	37	.	.	.	.	.
CCN(CC(=O)Nc1ccccc1C(F)(F)F)C(=O)C1=COCCO1	/	.	.	.	.	.
CSc1cccc(NC(=S)N2CCC(c3ccccc3)C2)c1 (configuration not stated)	.	.	.	.	.	.
COc1ccc(CN2CC(=O)N3[C@H]4c5ccccc5OC[C@@H]4[C@H](c4ccccc4)[C@]3(C)C2=O)cc1	/	/	.	.	/	.
Cc1ccc(SC(C)C(=O)Nc2c(C)n(C)n(-c3ccccc3)c2=O)cc1 (configuration not stated)	.	.	.	.	.	.
Cc1cc(C(=O)N2CCN(c3ccccc3Cl)CC2)c(C)o1	/	/	.	.	/	.
O=C(O)c1ccccc1NC(=O)N1CCOCC1	.	.	.	.	.	.
CNc1ccccc1C(C)(C)c1cc(-c2cc(C)cc(C)c2)no1	.	.	.	.	.	.
CCN(C(=O)c1ccc(C(C)(C)C)cc1)c1nnc(Cn2nnc3ccccc32)s1	.	.	.	.	100	.
CCCCCC(=O)Nc1nc(C)c(-c2csc(Nc3cc(Cl)ccc3C)n2)s1	.	.	.	.	.	79.1
CCN(C1CCCCC1)S(=O)(=O)c1cc2c3c(c1)CCN3C(=O)CC2	/	.	.	.	.	.
COc1ccc(Cl)cc1C(=O)Nc1ccc(NC(=O)c2ccco2)cc1	.	.	.	.	.	82
O=C(COC(=O)c1cc(Br)ccc1O)Nc1ccc2c(c1)OCO2	/	/	.	.	/	.
Cc1ccc(-c2c[n+](CC(=O)Nc3nc(-c4ccccc4)cs3)c3n2CCC3)cc1	.	.	.	.	.	.
CCC(Cc1ccccc1)NC(=O)c1cc(S(=O)(=O)N2CCCCC2)c[nH]1 (configuration not stated)	.	.	.	.	.	.
CCOC(=O)c1c(-c2ccc(C)cc2)csc1NC(=O)/C(C#N)=C/c1ccc(O)c(OC)c1	.	.	.	.	/	.
COc1ccc(NC(=O)CC2C(=O)N(CCc3ccccc3)C(=S)N2Cc2cccnc2)cc1 (configuration not stated)	.	.	.	.	25	.
